Activity, EC50 and Activity_index data for one compound are collected here from ChEMBL document CHEMBL3868590, “Quambalarine B, a Secondary Metabolite from Quambalaria cyanescens with Potential Anticancer Properties” (J Nat Prod, 2016).

In data set [1] the test system is NALM-6. In words: Cytostatic activity against eFluor670-labelled human NALM6 cells assessed as live cells at 2 umol/L measured on day 2 by Hoechst-33258 staining-based FACS analysis (reference value: 97.7%). In kind it is functional.
Data set [2] in a line: Cytotoxicity against CD14+ monocytes in human PBMC population assessed as reduction in viable cells measured after 24 hrs by Hoechst-33258 staining-based FACS analysis. In kind it is toxicity, cell-based, Monocyte. The method, boiled down: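 PBMC were isolated from blood on a Ficoll-Paque gradient and seeded at 1 × 10^5 cells/well in 400 μL RPMI1640. Cells were exposed to a range of compound concentrations for 24 h. Viable CD3+, CD14+ and CD20+ populations were measured as Hoechst 33258-negative singlets by flow cytometry. EC50 was obtained by five-parameter nonlinear regression.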
A general note: A flow cytometer gives signals particle by particle.

Data set [3] relates to NALM-6. The experiment in a line: Decrease in C-MYC mRNA level in human NALM6 cells at EC50 measured after 24 hrs by RT-qPCR analysis. Format: functional, cell-based. On the technique in general: Real-time PCR tracks product formation cycle by cycle.
For data set [4], the system named is NALM-6. The experiment in a line: Cytostatic activity against human NALM6 cells assessed as population doubling level at 2 umol/L after 6 days using Burker counting chamber (reference value: 3.44). In kind it is functional. A digest of the protocol: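 Cells were seeded at 2.5 × 10^5 cells/mL in DMSO-containing medium, with or without 2 μmol/L compound. Cells were counted daily in a Bürker chamber. PDL was calculated as log(Nf/N0)/log 2 over 6 days. Values are mean ± SD of three experiments, compared with DMSO controls.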

Data set [5] in a line: Cytotoxicity against PHA/LPS-stimulated CD3-positive T-lymphocytes in eFluor670-labeled human PBMC assessed as division index at 2 umol/L administered post 18 hrs of PHA/LPS-stimulation measured after 72 hrs by Hoechst-33258 staining-based FACS analysis (reference value: 0.381). Format: toxicity. The conditions noted are these: t-cell, 2 µM.

Molecules are shown by their SMILES. Active and inactive are the calls of the source. The calls are words filed in the database; no cut-off is given here.

As a reminder, the EC50 is the concentration needed to bring the measured effect to its halfway point.

For `CCCCCC(=O)C1=C(O)C(=O)c2c(O)c(O)cc(O)c2C1=O`, the Activity with NALM-6 [1] is listed as 97.7%; with NALM-6 [4], 1.75. For the same compound, in data set [2], the EC50 at 24 h came to 15.1 µM. Further, in the data set with NALM-6 [3], the outcome was Active. Also, the Activity_index in data set [5] was determined as 0.196.
